Test results reported in ChEMBL document CHEMBL3102792, “Small molecule mimetics of an interferon-α receptor interacting domain” (Bioorg Med Chem, 2014).
Activity calls are given as the source filed them. No cut-off for these calls is given here.

Key:
[1] = Distribution coefficient, log D of the compound at pH 7.4; details: octanol/water
[2] = molecular target: T1, Interferon alpha/beta receptor 1 (Homo sapiens) (UniProt P17181); assay: Inhibition of IFNAR in human Daudi cells assessed as reduction of IFN-induced STAT1 phosphorylation at 200 uM after 15 mins by Western blotting; format: cell-based
T1 sequence (whole entry): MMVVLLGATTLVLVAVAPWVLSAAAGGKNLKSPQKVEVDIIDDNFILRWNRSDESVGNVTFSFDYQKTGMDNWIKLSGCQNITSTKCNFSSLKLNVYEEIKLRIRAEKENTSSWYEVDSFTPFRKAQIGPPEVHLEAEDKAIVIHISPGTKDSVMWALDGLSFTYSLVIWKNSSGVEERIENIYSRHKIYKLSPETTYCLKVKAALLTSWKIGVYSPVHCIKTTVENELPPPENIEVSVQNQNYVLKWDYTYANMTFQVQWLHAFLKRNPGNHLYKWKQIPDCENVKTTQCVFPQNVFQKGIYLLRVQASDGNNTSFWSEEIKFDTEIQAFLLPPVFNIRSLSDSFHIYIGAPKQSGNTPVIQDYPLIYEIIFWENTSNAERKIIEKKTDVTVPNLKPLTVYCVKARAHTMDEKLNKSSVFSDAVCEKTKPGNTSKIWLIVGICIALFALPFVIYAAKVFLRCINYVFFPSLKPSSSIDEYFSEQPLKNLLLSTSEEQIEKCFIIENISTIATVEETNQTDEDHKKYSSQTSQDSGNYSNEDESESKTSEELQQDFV
Outline: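 Daudi cells untreated, given 10 pg IFN alfacon-1 alone, or 10 pg IFN plus 200 µM compound for 15 min. Lysed in phosphorylation lysis buffer with protease and phosphatase inhibitors. Equal protein run on SDS–PAGE and immunoblotted for tyrosine-phosphorylated STAT1. Bands quantitated relative to tubulin. Data representative of duplicate independent experiments.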

[3] = molecular target: T1, Interferon alpha/beta receptor 1 (Homo sapiens); assay: Inhibition of IFNAR in human Daudi cells assessed as reduction of STAT-DNA binding at 200 uM by EMSA; format: cell-based
Outline: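 Daudi cells untreated, given 100 pg IFN alfacon-1, or IFN plus the indicated compound doses for 15 min. Protein–DNA complexes resolved by native PAGE (EMSA).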

[4] = molecular target: T1, Interferon alpha/beta receptor 1 (Homo sapiens); assay: Inhibition of IFNAR in human Daudi cell nuclear extracts assessed as reduction of IFN-induced STAT1 phosphorylation at 200 uM after 15 mins by Western blotting
Outline: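 Daudi cells untreated, given 10 pg IFN alfacon-1 alone, or 10 pg IFN plus 200 µM compound for 15 min. Nuclear extracts immunoblotted for tyrosine-phosphorylated STAT1. Band intensities quantitated relative to tubulin as loading control.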

[5] = Solubility of the compound; format: physicochemical
Daudi = assay: Cytotoxicity against human Daudi cells assessed as cell viability up to 200 uM after 24 hrs by propidium iodide staining; format: cell-based
Outline: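 Daudi cells (1 × 10⁶) left untreated or exposed to the indicated compound doses for 24 h, washed twice in PBS and resuspended in PBS with 2% FCS. 10⁵ cells stained with propidium iodide for 15 min; dead (PI-positive) cells counted by FACS.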

Row | SMILES | logD [1] | inhibition [2] | inhibition [3] | inhibition [4] | solubility [5] | Activity (Daudi)
1 | O=C(c1cc(S(=O)(=O)Nc2cccc(Cl)c2)c(Cl)cc1Cl)N1CCN(Cc2ccc3c(c2)OCO3)CC1 | 2.4 | inactive |  |  |  | 
2 | O=C(c1cc(S(=O)(=O)Nc2cccc(C(F)(F)F)c2)ccc1Cl)N1CCN(Cc2ccc3c(c2)OCO3)CC1 | -0.1 | inactive |  |  |  | 
3 | O=C(c1cc(S(=O)(=O)Nc2ccccc2F)c(Cl)cc1Cl)N1CCN(Cc2ccc3c(c2)OCO3)CC1 | 0.01 | inactive |  |  |  | 
4 | O=C(c1ccc(NS(=O)(=O)c2cc(Cl)sc2Cl)cc1)N1CCN(Cc2ccc3c(c2)OCO3)CC1 |  | Active | Active | Active |  | 
5 | O=C(c1cccc(S(=O)(=O)Nc2ccc(Cl)cc2)c1)N1NC2=C(CCC/C2=C\c2ccco2)C1c1ccco1 (mixture of isomers) | -0.8 | inactive |  |  |  | 

Further lines, with some results ahead:

Row | logD [1] | inhibition [2] | inhibition [3] | inhibition [4] | solubility [5] | SMILES | Activity (Daudi)
6 | -0.1 | inactive |  |  |  | CCOC(=O)c1nn(-c2ccc(C)cc2)c(C)c1C(=O)C1=NOC2C(=O)N(c3ccccc3C)C(=O)C12 (stereo not given) | 
7 | -0.3 | inactive |  |  |  | COc1ccccc1NS(=O)(=O)c1cc(C(=O)N2CCN(Cc3ccc4c(c3)OCO4)CC2)ccc1Cl | 
8 | 0.2 | inactive |  |  |  | COc1ccccc1NS(=O)(=O)c1ccc2oc(=S)n(CN3CCN(c4ccc(F)cc4)CC3)c2c1 | 
9 | 4.7 | Active | Active | Active | soluble | Cc1ccc(-n2c(SCC(=O)N/N=C/c3ccccc3OCC(=O)O)nc3ccccc3c2=O)cc1 (mixture of isomers) | Non-toxic
10 | 5.8 | inactive |  |  |  | CCOc1ccccc1/C=N/NC(=O)CSc1nc2ccccc2c(=O)n1-c1ccccc1C (mixture of isomers) | 
11 | 8.9 | Active | Active | Active |  | O=C(O)CCCCCN1C(=O)/C(=C/c2c(N3CCCc4ccccc43)nc3ccccn3c2=O)SC1=S (mixture of isomers) | Toxic
